{"data": "Results pooled from the literature", "target": "Alpha-2A adrenergic receptor (ADRA2A, Homo sapiens, UniProt P08913)", "tested at": "10 µM", "Residues used in one study (P08913 1-465)": "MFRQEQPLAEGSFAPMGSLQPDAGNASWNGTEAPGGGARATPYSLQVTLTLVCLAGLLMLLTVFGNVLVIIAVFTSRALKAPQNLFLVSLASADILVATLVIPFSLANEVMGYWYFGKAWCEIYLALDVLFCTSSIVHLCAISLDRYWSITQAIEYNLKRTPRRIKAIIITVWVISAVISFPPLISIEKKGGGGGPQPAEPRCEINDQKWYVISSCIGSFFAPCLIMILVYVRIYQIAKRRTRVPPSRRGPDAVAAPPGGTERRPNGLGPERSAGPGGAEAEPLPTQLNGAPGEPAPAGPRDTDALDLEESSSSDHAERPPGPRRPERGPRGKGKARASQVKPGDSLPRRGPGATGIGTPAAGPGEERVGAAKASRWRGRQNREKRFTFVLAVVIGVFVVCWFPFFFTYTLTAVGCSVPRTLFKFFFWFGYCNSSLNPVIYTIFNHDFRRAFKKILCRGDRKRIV", "note": "Compare with care: the assays were run in different laboratories."}
{"Compound": "CN([C@@H]1CCc2c(CC(=O)O)c3ccccc3n2C1)S(=O)(=O)c1ccc(F)cc1", "test": "ligand displacement", "inhibition": "-3.89%"}
{"Compound": "CCCNc1nc2ccccc2n1Cc1ccc(Cl)cc1", "test": "ligand displacement", "inhibition": "90.2%"}
{"Compound": "Ic1cccc2cnccc12", "test": "ligand displacement, radioligand", "inhibition": "13%"}
{"Compound": "CCN(CC)c1ccc(C2Nc3ccc(C(=O)c4ccccc4)cc3NC3=C2C(=O)CC(C)(C)C3)cc1 (centres unmarked)", "test": "ligand displacement, radioligand", "inhibition": "5%"}
{"Compound": "COc1cc(NC(C)=O)c(Cl)cc1C(=O)Nc1nccs1", "test": "cell-free assay", "inhibition": "-7%"}
{"Compound": "Cc1cc(-c2nc(CN3CCNCC3)no2)cc2c1C(=O)N(Cc1ccc(OC(F)(F)F)cc1)C2", "test": "ligand displacement, radioligand", "inhibition": "41%"}
{"Compound": "CC(=O)C1=C(C)N(c2cccc(C(F)(F)F)c2)C(=O)N[C@H]1c1ccc(C#N)nc1", "test": "ligand displacement", "inhibition": "-8.89%"}
{"Compound": "N#Cc1cc(Cn2c(N3CCCC3)nc3ccccc32)ccc1F", "test": "ligand displacement", "inhibition": "31.6%"}
{"Compound": "CCN(Cc1ccccc1C(F)(F)F)C(=O)C1CCN(S(=O)(=O)c2ccc3[nH]ncc3c2)CC1", "test": "ligand displacement, radioligand", "inhibition": "37%"}
{"Compound": "O=C(c1ccc(Cl)cc1)N(Cc1ccccc1)C1CCCCC1", "test": "cell-free assay", "inhibition": "4%"}
{"Compound": "O=C1c2ccccc2C(=O)N1CC#Cc1ccc2c(c1)C=C([N+](=O)[O-])C(C(F)(F)F)O2 (centres unmarked)", "test": "ligand displacement, radioligand", "inhibition": "88%"}
